Reference: ChEMBL document CHEMBL1145210, “Novel cyano- and N-isopropylamidino-substituted derivatives of benzo[b]thiophene-2-carboxanilides and benzo[b]thieno[2,3-c]quinolones: synthesis, photochemical synthesis, crystal structure determination, and antitumor evaluation. 2” (J Med Chem, 2005)

Assays:
[1] = In vitro Inhibition on growth of human WI 38 diploid fibroblast cell line; type: functional, cell-based
Outline: (§1)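 Monolayer cultures in DMEM with 10% FBS, 2 mM L-glutamine, penicillin/streptomycin, 37 °C, 5% CO2. Cells plated on day 0 at densities set by doubling time (1 × 10⁴/mL HeLa, Hep-2, MiaPaCa-2, SW 620; 2 × 10⁴/mL MCF-7; 3 × 10⁴/mL WI 38). Compound added at five 10-fold dilutions (10^-8 to 10^-4 mol/L) for 72 h. MTT read at 570 nm, converted to percentage growth versus time-zero and untreated controls. Quadruplicate points, three experiments. IC50 by linear regression.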

[2] = tested on: SW-620; assay: In vitro Inhibition on growth of human SW 620 colon carcinoma cell line; type: functional, cell-based; outline: as §1
[3] = tested on: MIA PaCa-2; assay: In vitro Inhibition on growth of human MiaPaCa-2 pancreatic carcinoma cell line; type: functional, cell-based; outline: as §1
[4] = In vitro Inhibition on growth of human Hep 2 laryngeal carcinoma cell line; type: functional; outline: as §1
[5] = tested on: MCF7; assay: In vitro Inhibition on growth of human MCF 7 breast carcinoma cell line; type: functional, cell-based; outline: as §1
[6] = tested on: HeLa; assay: In vitro Inhibition on growth of human HeLa cervical carcinoma cell line; type: functional, cell-based; outline: as §1
[7] = tested on: MIA PaCa-2; assay: Percentage of apoptosis induced by compound in MiaPaCa-2 cell line at 5 uM concentration after 72 h; type: functional, Homo sapiens
Outline: (§2)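 Annexin-V assay after 72 h exposure to 5 or 10 µM. Cells washed with PBS, pelleted, and stained with Annexin-V-fluorescein plus propidium iodide in Hepes buffer. Scored by fluorescence microscopy: Annexin-V-positive cells counted as apoptotic, Annexin-V/PI double-positive as necrotic. Apoptotic fraction given as percentage of total cells.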

[8] = tested on: HeLa; assay: Percentage of apoptosis induced by compound in HeLa cell line after at 5 uM concentration 72 h; type: functional, Homo sapiens; outline: as §2
[9] = tested on: MIA PaCa-2; assay: Percentage of apoptosis induced by compound in MiaPaCa-2 cell line at 10 uM concentration after 72 h; type: functional, Homo sapiens; outline: as §2
[10] = tested on: HeLa; assay: Percentage of apoptosis induced by compound in HeLa cell line after at 10 uM concentration 72 h; type: functional, Homo sapiens; outline: as §2
[11] = tested on: SW-620; assay: Percentage of apoptosis induced by compound in SW 620 cell line at 10 uM concentration after 72 h; type: functional, Homo sapiens; outline: as §2
[12] = tested on: SW-620; assay: Percentage of apoptosis induced by compound in SW 620 cell line at 5 uM concentration after 72 h; type: functional, Homo sapiens; outline: as §2

IC50 [2] | IC50 [3] | IC50 [5] | IC50 [6] | SMILES | IC50 [1] | IC50 [4] | Apoptosis [7] | Apoptosis [8] | Apoptosis [9] | Apoptosis [10] | Apoptosis [11] | Apoptosis [12]
4.18 µM | 2.54 µM | 2.62 µM | 3.05 µM | CC(C)/N=C(/N)c1ccc2c(Cl)c(C(=O)Nc3ccc(Br)cc3)sc2c1 | 3.64 µM | 3.14 µM | – | – | – | – | – | –
3.54 µM | 5.11 µM | 7.26 µM | 2.35 µM | Cc1ccc(NC(=O)c2sc3cc(/C(N)=N\C(C)C)ccc3c2Cl)cc1 | 2.03 µM | 2.96 µM | – | – | – | – | – | –
> 100 µM | > 100 µM | > 100 µM | > 100 µM | N#Cc1ccc2c(Cl)c(C(=O)Nc3ccc(Br)cc3)sc2c1 | 5.99 µM | > 100 µM | – | – | – | – | – | –
3.53 µM | 4.44 µM | 3.49 µM | 3 µM | Cc1ccc2c(Cl)c(C(=O)Nc3ccc(/C(N)=N\C(C)C)cc3)sc2c1 | 3.3 µM | 3.94 µM | – | – | – | – | – | –
> 100 µM | 42.1 µM | > 100 µM | 6.14 µM | CC(C)/N=C(/N)c1ccc2nc(O)c3sc4cc(C#N)ccc4c3c2c1 | ≥ 100 µM | ≥ 100 µM | – | – | – | – | – | –
95.5 µM | > 100 µM | > 100 µM | > 100 µM | COC(=O)c1ccc2c(Cl)c(C(=O)Nc3ccccc3)sc2c1 | 53.6 µM | > 100 µM | – | – | – | – | – | –
3.86 µM | 4.67 µM | 3.7 µM | 2.7 µM | COc1ccc2c(Cl)c(C(=O)Nc3ccc(C(=N)NC(C)C)cc3)sc2c1 | 4.01 µM | 2.55 µM | – | – | – | – | – | –
6.84 µM | 3.71 µM | 5.78 µM | 1.7 µM | CC(C)/N=C(/N)c1ccc2nc(O)c3sc4cc(Br)ccc4c3c2c1 | 19 µM | 6.95 µM | – | – | – | – | – | –
48.8 µM | 5.64 µM | 65.1 µM | 4.79 µM | COC(=O)c1ccc2c(c1)sc1c(O)nc3ccc(C(=N)NC(C)C)cc3c12 | > 100 µM | 45.9 µM | 4% | 12% | 13% | 17% | 9% | 7%
4.62 µM | > 100 µM | > 100 µM | 24.1 µM | COC(=O)c1ccc(NC(=O)c2sc3cc(C#N)ccc3c2Cl)cc1 | 2.71 µM | 59.1 µM | 3% | 6% | 9% | 52% | 71% | 6%
32.2 µM | 7.3 µM | 1.36 µM | 25.3 µM | CC(C)/N=C(/N)c1ccc2nc(O)c3sc4ccccc4c3c2c1 | ≥ 100 µM | 16.6 µM | 4% | 9% | 11% | 11% | 13% | 9%
8.02 µM | 8.72 µM | 23.9 µM | 22.2 µM | CC(C)/N=C(/N)c1ccc(NC(=O)c2sc3cc(C#N)ccc3c2Cl)cc1 | 25.1 µM | 21 µM | – | – | – | – | – | –
4.57 µM | 7.23 µM | 1.27 µM | 4.26 µM | CC(C)/N=C(/N)c1ccc2c(Cl)c(C(=O)Nc3ccccc3)sc2c1 | 4.7 µM | 23.8 µM | – | – | – | – | – | –
≥ 100 µM | 86.9 µM | 78.5 µM | 31.6 µM | CC(C)/N=C(/N)c1ccc2c(c1)sc1c(O)nc3ccc(/C(N)=N\C(C)C)cc3c12 | ≥ 100 µM | > 100 µM | – | – | – | – | – | –
> 100 µM | 90.9 µM | 17.6 µM | 40.4 µM | COc1ccc(NC(=O)c2sc3cc(C#N)ccc3c2Cl)cc1 | 23.4 µM | 48.4 µM | – | – | – | – | – | –
8.24 µM | 22.5 µM | 17.4 µM | 5.83 µM | COc1ccc(NC(=O)c2sc3cc(C(=N)NC(C)C)ccc3c2Cl)cc1 | 29.8 µM | 9.7 µM | – | – | – | – | – | –

IC50 [2] | IC50 [3] | IC50 [5] | IC50 [6] | SMILES | IC50 [1] | IC50 [4] | Apoptosis [7] | Apoptosis [8] | Apoptosis [9] | Apoptosis [10] | Apoptosis [11] | Apoptosis [12]
> 100 µM | 75.9 µM | 15.6 µM | 25.6 µM | CC(C)/N=C(/N)c1ccc(NC(=O)c2sc3cc(/C(N)=N\C(C)C)ccc3c2Cl)cc1 | 86.9 µM | 67.3 µM | – | – | – | – | – | –
8.11 µM | 6.93 µM | 5.56 µM | 15.8 µM | COC(=O)c1ccc2nc(O)c3sc4cc(C(=N)NC(C)C)ccc4c3c2c1 | 5.33 µM | 97 µM | 6% | 13% | 14% | 15% | 7% | 6%
> 100 µM | > 100 µM | > 100 µM | > 100 µM | COC(=O)c1ccc(NC(=O)c2sc3ccccc3c2Cl)cc1 | 44.3 µM | > 100 µM | – | – | – | – | – | –
7.57 µM | 5.98 µM | 5.4 µM | 4.3 µM | Cc1ccc2c(c1)sc1c(O)nc3ccc(/C(N)=N\C(C)C)cc3c12 | 18.7 µM | 8.59 µM | 3% | 6% | 17% | 8% | 16% | 15%
3.6 µM | 7.1 µM | 2.36 µM | 5.65 µM | COC(=O)c1ccc(NC(=O)c2sc3cc(C(=N)NC(C)C)ccc3c2Cl)cc1 | 6.9 µM | 8.16 µM | – | – | – | – | – | –
27.8 µM | 6.99 µM | 1.97 µM | 12.9 µM | CC(C)/N=C(/N)c1ccc(NC(=O)c2sc3ccccc3c2Cl)cc1 | 36.4 µM | 15.3 µM | – | – | – | – | – | –
3.76 µM | 18 µM | 21.3 µM | 49.2 µM | CC(C)/N=C(/N)c1ccc2c(c1)sc1c(O)nc3ccccc3c12 | 37.4 µM | 20.9 µM | – | – | – | – | – | –
> 100 µM | > 100 µM | 100 µM | 0.86 µM | N#Cc1ccc(NC(=O)c2sc3ccccc3c2Cl)cc1 | 8.12 µM | 6.5 µM | – | – | – | – | – | –
20.6 µM | 6.73 µM | 38 µM | 2.34 µM | COc1ccc2c(c1)sc1c(O)nc3ccc(C(=N)NC(C)C)cc3c12 | 40.6 µM | 34.7 µM | – | – | – | – | – | –
≥ 100 µM | > 100 µM | 84.9 µM | 0.35 µM | N#Cc1ccc2c(Cl)c(C(=O)Nc3ccccc3)sc2c1 | ≥ 100 µM | 0.69 µM | – | – | – | – | – | –
3.93 µM | 3.51 µM | 2.54 µM | 2.15 µM | CC(C)/N=C(/N)c1ccc(NC(=O)c2sc3cc(Br)ccc3c2Cl)cc1 | 2.99 µM | 2.37 µM | – | – | – | – | – | –
22.7 µM | 6.67 µM | 5.58 µM | 6.43 µM | Cc1ccc2nc(O)c3sc4cc(/C(N)=N\C(C)C)ccc4c3c2c1 | 19.1 µM | 8.51 µM | – | – | – | – | – | –
> 100 µM | > 100 µM | > 100 µM | > 100 µM | Cc1ccc(NC(=O)c2sc3cc(C#N)ccc3c2Cl)cc1 | 0.75 µM | > 100 µM | – | – | – | – | – | –
13.2 µM | 7.99 µM | 6.28 µM | 8.92 µM | CC(C)/N=C(/N)c1ccc2c(c1)sc1c(O)nc3ccc(Br)cc3c12 | 3.88 µM | 9.79 µM | 3% | 10% | 11% | 15% | 13% | 9%
3.67 µM | 3.49 µM | 1.23 µM | 2.24 µM | COC(=O)c1ccc2c(Cl)c(C(=O)Nc3ccc(C(=N)NC(C)C)cc3)sc2c1 | 2.85 µM | 5.37 µM | – | – | – | – | – | –
